Legend:
[1] = Hemolytic activity in rabbit RBC assessed as hemolysis after 60 mins by microtitre plate reader analysis; type: ADME, cell-based, Oryctolagus cuniculus; conditions: erythrocyte, 1 h
How it was run: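 Rabbit erythrocytes at 2% (5 × 10⁸ RBC/mL) in PBS, pH 7.4, exposed to serially diluted compounds for 60 min at 37 °C. Hemolysis was read as absorbance at 541 nm, and percentage hemolysis was calculated by the routine method.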

[2] = system: Vesicular stomatitis virus; test: Antiviral activity against Vesicular stomatitis virus assessed as blockage of VSV pseudo paricle entry to human Hep3B cells at 5 uM after 72 hrs; type: functional, Hep 3B2
[3] = system: Vesicular stomatitis virus; test: Antiviral activity against Vesicular stomatitis virus assessed as blockage of VSV pseudo paricle entry to human Hep3B cells at 1 uM after 72 hrs; type: functional, Hep 3B2
Hepatitis C virus [4] = test: Antiviral activity against Hepatitis C virus assessed as blockage of HCV pseudo paricle entry to human Hep3B cells at 5 uM after 72 hrs; type: functional, Hepacivirus hominis, Hep 3B2
Hepatitis C virus [5] = test: Antiviral activity against Hepatitis C virus assessed as blockage of HCV pseudo paricle entry to human Hep3B cells at 1 uM after 72 hrs; type: functional, Hepacivirus hominis, Hep 3B2

Compound	Activity [1]	Activity [2] [%]	Activity [3] [%]	Activity (Hepatitis C virus [4]) [%]	Activity (Hepatitis C virus [5]) [%]
CC1(C)CC[C@]2(C(=O)O)[C@H](O)C[C@]3(C)C(=CC[C@@H]4[C@@]5(C)[C@H](O)C[C@H](O)C(C)(C)[C@@H]5CC[C@]43C)[C@@H]2C1	Non-toxic	11.8	7.9	35.2	14.3
CC1(C)CC[C@@]2(C(=O)O)C(=C3C=C[C@@H]4[C@@]5(C)CC[C@H](O)C(C)(C)[C@@H]5C[C@H](O)[C@@]4(C)[C@]3(C)C[C@H]2O)C1	–	-4.4	-13.7	31.9	22.2
CC1(C)C[C@H]2C3=CC[C@@H]4[C@@]5(C)[C@H](O)C[C@H](O)C(C)(C)[C@@H]5CC[C@@]4(C)[C@]3(C)C[C@@H](O)[C@@]23C[C@@H]1OC3=O	Non-toxic	19.2	1.8	72.6	28.9
CC1(C)C[C@H]2C3=CC[C@@H]4[C@@]5(C)CC[C@H](O)C(C)(C)[C@@H]5CC[C@@]4(C)[C@]3(C)C[C@@H](O)[C@@]23C[C@@H]1OC3=O	Non-toxic	-12.1	-17.3	31.9	13.9
CC1(C)C[C@H]2C3=CC[C@@H]4[C@@]5(C)CC[C@H](O)C(C)(C)[C@@H]5[C@H](O)C[C@@]4(C)[C@]3(C)C[C@@H](O)[C@@]23C[C@@H]1OC3=O	Non-toxic	-24	-8.3	4.7	-1
CC1(C)C(=O)CC[C@]2(C)[C@H]3CC=C4[C@@H]5C[C@](C)(CO)CC[C@]5(C(=O)O)[C@H](O)C[C@@]4(C)[C@]3(C)CC[C@@H]12	–	10.7	-20	-3.3	3.1
CC1(C)CC[C@]2(C(=O)O)[C@H](O)C[C@]3(C)C(=CC[C@@H]4[C@@]5(C)CC[C@H](O)C(C)(C)[C@@H]5CC[C@]43C)[C@H]2C1 [ECHINOCYSTIC ACID]	–	-0.1	-0.1	75.5	21.3
CC1(C)CC[C@]2(C(=O)O)[C@H](O)C[C@]3(C)C(=CC[C@@H]4[C@@]5(C)CC[C@H](O)C(C)(C)[C@@H]5C[C@H](O)[C@]43C)[C@@H]2C1	Non-toxic	5.6	1.6	53.5	30.4
CC1(C)CC[C@]2(C(=O)O)[C@H](O)C[C@]3(C)C(=CC[C@@H]4[C@@]5(C)CCC(=O)C(C)(C)[C@@H]5CC[C@]43C)[C@@H]2C1	Non-toxic	13.6	-2.5	41.6	7.5
CC1(C)CC[C@@]2(C(=O)O)C(=C3C=C[C@@H]4[C@@]5(C)[C@H](O)C[C@H](O)C(C)(C)[C@@H]5CC[C@@]4(C)[C@]3(C)C[C@H]2O)C1	–	5.9	-15.8	26.3	2.3
CC1(C)[C@@H](O)CC[C@]2(C)[C@H]3CC=C4[C@@H]5C[C@](C)(CO)CC[C@]5(C(=O)O)[C@H](O)C[C@@]4(C)[C@]3(C)CC[C@@H]12	Non-toxic	3.6	-2.5	36.5	16.5
CC1(C)CC2=C3C=C[C@@H]4[C@@]5(C)CC[C@H](O)C(C)(C)[C@@H]5CC[C@@]4(C)[C@]3(C)C[C@@H](O)[C@@]23C[C@@H]1OC3=O	Non-toxic	-10.3	-16.2	31.7	11.6
CC1(C)C[C@H]2C3=CC[C@@H]4[C@@]5(C)CC[C@H](O)C(C)(C)[C@@H]5CC[C@@]4(C)[C@]3(C)C[C@@H](O)[C@@]2(C(=O)O)C[C@@H]1O	–	33.2	20.7	18.4	-5.7

— ChEMBL document CHEMBL2390833, “Elucidation of the pharmacophore of echinocystic acid, a new lead for blocking HCV entry” (Eur J Med Chem, 2013)
